The results in this text go back to ChEMBL document CHEMBL2034958, “Peptidolipins B-F, antibacterial lipopeptides from an ascidian-derived Nocardia sp” (2012).

For assay [1], the system named is Staphylococcus aureus. The assay is described as follows: Bacteriostatic activity against methicillin-resistant Staphylococcus aureus ATCC 33591 after 18 hrs. The class given is functional, organism-based. The procedure, abridged:
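After the 18 h, 33 °C microdilution MIC plate, a sterile swab dipped into each well showing growth inhibition was inoculated onto an LB plate to tell bactericidal from bacteriostatic action.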

Assay [2] concerns Staphylococcus aureus. The assay is described as follows: Bacteriostatic activity against methicillin-susceptible Staphylococcus aureus ATCC 29213 after 18 hrs. The class given is functional, organism-based. In short, it runs like this: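 Broth dilution susceptibility test for aerobic bacteria against MSSA ATCC 29213. Compounds in DMSO, serially diluted to 10 concentrations (0.125−64 μg/mL) in 96-well plates, tested in triplicate with vancomycin control and six untreated media controls per plate. Incubated at 33 °C for 18 h. MIC was the lowest concentration without visible growth. Inhibited wells were swabbed onto LB plates to distinguish bacteriostatic from bactericidal.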

Assay [3] has as its system Staphylococcus aureus. As to the kind of experiment: Antibacterial activity against methicillin-resistant Staphylococcus aureus ATCC 33591 after 18 hrs. The class given is functional. The conditions noted are these: ATCC 33591, 18 h. The procedure, abridged: (§1)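 Dilution susceptibility test for aerobic bacteria. Compounds dissolved in DMSO and serially diluted to 10 concentrations (0.125–64 μg/mL) in 96-well plates, run in triplicate. Vancomycin served as control, with six untreated media controls per plate. Incubation at 33 °C for 18 h; MIC read as the lowest concentration inhibiting visible growth.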

In assay [4] the test system is Staphylococcus aureus. The assay is described as follows: Antibacterial activity against methicillin-susceptible Staphylococcus aureus ATCC 29213 after 18 hrs. The class given is functional. The conditions noted are these: ATCC 29213, 18 h. In short, it runs like this: as §1

≈ marks a conversion by molar mass, not a printed value. Calls of active or inactive are those of the source. No cut-off for these calls is given here. A value given as a limit tells only on which side of the number the result lay.

For orientation: MIC means the lowest concentration that inhibits growth of the organism. A high value points to a less susceptible organism. Regarding `CCCCCCCCCCCCCCCCCCCCCCC[C@@H]1CC(=O)N[C@H]([C@H](C)O)C(=O)N[C@@H](C(C)C)C(=O)N[C@@H](C)C(=O)N2CCC[C@@H]2C(=O)N[C@H]([C@@H](C)CC)C(=O)N[C@@H](C(C)C)C(=O)N[C@@H]([C@@H](C)OC)C(=O)O1` [PEPTIDOLIPIN B], the outcome in the assay with Staphylococcus aureus [1] and in the assay on Staphylococcus aureus [2] was Active. The compound further registered an MIC in the assay on Staphylococcus aureus [3] of 64 µg/mL (≈ 58.7 µM).

In the case of `CCCCCCCCCCCCCCCCCCCCCCCCC[C@@H]1CC(=O)N[C@H]([C@H](C)O)C(=O)N[C@@H](C(C)C)C(=O)N[C@@H](C)C(=O)N2CCC[C@@H]2C(=O)N[C@H]([C@@H](C)CC)C(=O)N[C@@H](C(C)C)C(=O)N[C@@H]([C@@H](C)OC)C(=O)O1` [PEPTIDOLIPIN C], the minimum inhibitory concentration (MIC) against Staphylococcus aureus [4] and in the assay on Staphylococcus aureus [3] was above 64 µg/mL each time.

With `CCCCCCCCCCCCCCCCCCCCCCCCCCC[C@@H]1CC(=O)N[C@H]([C@H](C)O)C(=O)N[C@@H](C(C)C)C(=O)N[C@@H](C)C(=O)N2CCC[C@@H]2C(=O)N[C@H]([C@@H](C)CC)C(=O)N[C@@H](C(C)C)C(=O)N[C@@H]([C@@H](C)OC)C(=O)O1` [PEPTIDOLIPIN D], the MIC against Staphylococcus aureus [4] and with Staphylococcus aureus [3] was above 64 µg/mL in each case.

For `CCCCCCCC/C=C\CCCCCCCCCCCCCCC[C@@H]1CC(=O)N[C@H]([C@H](C)O)C(=O)N[C@@H](C(C)C)C(=O)N[C@@H](C)C(=O)N2CCC[C@@H]2C(=O)N[C@H]([C@@H](C)CC)C(=O)N[C@@H](C(C)C)C(=O)N[C@@H]([C@@H](C)OC)C(=O)O1` [PEPTIDOLIPIN E], the outcome with Staphylococcus aureus [1] and in the assay on Staphylococcus aureus [2] was Active. The compound further returned an MIC in the assay on Staphylococcus aureus [4] of 64 µg/mL (≈ 57.3 µM).
